CHO-K1 Ca PAM: counter-screen for M1 PAMs: effect in parental CHO-K1 cells | ATP EC20, Fluo-8 calcium fluorescence; 0% at ATP EC20, 100% at ATP max | activation, % at 3 µM | 360,000 compounds, 0.02% hits;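 active means activation above the run cutoff, the mean activation of all test compounds plus 3 SD, cut at about 40% in these data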;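 further: peak over basal fluorescence ratio in a 140 s read after ATP addition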
OX1R antag-1: OX1R (human) antagonism | O43613 | OX1R-expressing cells, FRET antagonist read-out | inhibition, % at 6.6 µM | 330,000 compounds, 1.8% hits | AID 485270; in the data active means inhibition mostly above about 38%, no sharp cut-off; inactive means mostly below about 40%;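 further: 0% = agonist challenge alone and 100% = reference antagonist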
Target sequence (O43613 whole entry, looked up): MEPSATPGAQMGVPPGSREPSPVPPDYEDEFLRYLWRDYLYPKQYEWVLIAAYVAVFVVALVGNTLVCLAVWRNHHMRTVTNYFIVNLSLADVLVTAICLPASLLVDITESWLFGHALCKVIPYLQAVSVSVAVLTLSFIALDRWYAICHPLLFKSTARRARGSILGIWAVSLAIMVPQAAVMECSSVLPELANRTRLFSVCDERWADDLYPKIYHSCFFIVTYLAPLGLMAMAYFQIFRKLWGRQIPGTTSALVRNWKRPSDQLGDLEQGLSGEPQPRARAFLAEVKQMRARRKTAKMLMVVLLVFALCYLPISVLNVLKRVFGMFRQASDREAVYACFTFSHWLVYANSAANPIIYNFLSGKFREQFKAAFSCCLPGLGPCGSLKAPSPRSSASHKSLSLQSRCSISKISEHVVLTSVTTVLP
CHO-K1 Ca antag: M1 antagonist counterscreen hit in parental CHO-K1 cells; ATP-induced calcium, Fluo-8 fluorescence; inhibition, % at 3 µM; 360,000 compounds, 0.6% hits; AID 602250;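 active means inhibition above a per-plate cutoff, the plate's mean sample inhibition plus 3 SD, cut at about 24% in these data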;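 further: 0% = DMSO plus EC80 ATP and 100% = DMSO alone without ATP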
CHO parental Ca: counter-screen for OX1R antagonists: effect in parental CHO cells. 330,000 compounds, 0.63% hits. AID 463079. inhibition, % at 5.6 µM. parental CHO-K1, ATP-induced calcium, Fluo-8 fluorescence;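 active means inhibition above that plate's mean sample inhibition plus 3 SD, cut at about 26% in these data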;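 further: 0% = ATP-challenged DMSO wells and 100% = DMSO wells without ATP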
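test system = CHO parental line | reagent = ATP stimulus | measured by = intracellular calcium via Fluo-8 no-wash fluorescent dye | control set = ATP and no-ATP DMSO wells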
M1 ag parental: counter-screen for M1 agonists: effect in parental CHO-K1 cells | Fluo-8 calcium fluorescence; scaled to maximal ATP response, vehicle zero | activation, % at 3 µM | 360,000 compounds, 0.48% hits; in the data active means activation above about 15%;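 further: untransfected CHO-K1 host cells lacking M1 receptor as counterscreen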
OX1R antag-2: blocks the human orexin 1 receptor | O43613 | CHO/OX1R cells, Fluo-8 calcium fluorescence, orexin A | inhibition, % at 5 µM | 330,000 compounds, 0.43% hits;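 active means inhibition above its plate's threshold, mean inhibition of all tested compounds on the plate plus 3 SD, cut at about 37% in these data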;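 further: 0% = orexin A challenge wells and 100% = SB-334867-A antagonist wells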
* marks the source's active call; other numbers are inactive results; . = no result given. Compounds with a hit are over-represented: about 2.9% of the library has one in this group of screens.

SMILES	CHO-K1 Ca PAM	OX1R antag-1	CHO-K1 Ca antag	CHO parental Ca	M1 ag parental	OX1R antag-2
CSc1nc(Oc2ccc(F)cc2F)cc(C(F)(F)F)n1	0	28	26*	-5	0	3
CCCCN1C(=O)/C(=C/C=C2\N(C)c3ccccc3C2(C)C)SC1=S	.	1	.	32	.	51*
Cc1cccc(Nc2nc(-c3ccc(O)cc3O)cs2)n1	-4	14	3	-9	-1	-8
COc1ccc(-c2ccc(C(=O)N3CCN(C)CC3)c3occc23)c(C)c1	-10	.	32*	.	0	.
COc1ccccc1C1CC(=O)NC(C)=C1C(=O)OC(C)C (stereo unspecified)	0	17	-8	-13	-1	-24
CCn1cc(SCC(=O)N2CCc3ccccc32)c2ccccc21	12	36*	3	32*	4	-25
COCCN1CCC(CNCc2cn[nH]c2-c2ccc(C)c(C)c2)C1 (stereo unspecified)	10	1	-11	-13	0	0
O=c1nc(/C=C/c2ccc(-c3ccc(F)cc3)o2)cc(C(F)(F)F)[nH]1	.	13	.	12	.	53*
CC1(C)CC[C@]2(CO)CC[C@]3(C)C(=CCC4[C@@]5(C)CC[C@H](O)[C@@](C)(CO)C5CC[C@]43C)[C@@H]2C1 (stereo partly specified)	15	5	-11	-41	0	-40
O=S(=O)(N1CCCCC1)N1CCN(CC(O)COc2ccc3cc(Br)ccc3c2)CC1 (stereo unspecified)	16	12	-8	-10	3	-6
CC(=O)c1cn(-c2ccc([N+](=O)[O-])cc2)c(=O)n(C)c1=O	12	39*	-16	-8	1	-8
O=[N+]([O-])c1c(Nc2ccccc2O)ccc2nonc12	8	59*	-3	2	1	-20
CCCCC[C@@H]1[C@@H]2C(=C(OCC)C[C@@H]3C(=O)N(c4ccccc4)C(=O)[C@H]23)[C@H](c2ccccc2)N1S(=O)(=O)c1ccc(C)cc1	-1	.	25*	.	0	.
Cc1ccccc1Oc1nc(-c2ccccn2)nc2ccccc12	7	8	0	-15	2	-27
O=[N+]([O-])c1ccc2c([N+](=O)[O-])ccc3c2c1CC3	-9	.	-6	.	0	.
COc1ccc(NC(=O)CCc2ccc(OC)c(OC)c2)cn1	4	10	4	-9	1	-3
Cc1cc(N2CCOCC2)nc2ccccc12	14	15	-9	-19	0	-27
O=C1CSC(=S)N1/N=C/c1cc(Br)c(O)c(Br)c1	-8	46	45*	75*	106*	90*
O=c1c2ccccc2c(-c2ccccc2)nn1Cc1c(Cl)cccc1Cl	19	5	-12	-26	0	-35
O=C(Cc1ccccc1)N1CCCC(c2nc(-c3ccc(S(=O)(=O)N4CCCC4)cc3)no2)C1 (stereo unspecified)	16	34	-24	-5	1	-4
COc1ccc(C(=O)Nc2ccc3ccccc3n2)c(OC)c1OC	9	57*	-12	-17	3	-1
Fc1ccccc1CCNc1c2c(nc3ncnn13)CCCC2	-4	29	-7	-2	12	3
OCCC1CN(Cc2nc(-c3ccccc3)cs2)CCN1CCc1ccccc1 (stereo unspecified)	14	16	2	-31	16*	-44
O=[N+]([O-])c1ccc(NC(=S)NCCc2ccccc2)cc1	-9	47*	23	51*	12	6
COC(=O)c1sccc1NC(=O)c1ccc(C)s1	9	56*	-2	-31	0	-4
SMILES	CHO-K1 Ca PAM	OX1R antag-1	CHO-K1 Ca antag	CHO parental Ca	M1 ag parental	OX1R antag-2
Cn1c(N)c(C(=O)COC(=O)c2cccc(S(=O)(=O)N3CCCCC3)c2)c(=O)n(C)c1=O	-10	9	29*	-4	0	-23
COc1ccc(CCNC(=O)C2CCCN(S(=O)(=O)c3ccc(F)cc3)C2)cc1 (stereo unspecified)	1	10	-5	-22	4	-25
COc1cc(/C=N/NS(=O)(=O)c2ccccc2)c(OC)c(OC)c1	11	-4	-4	-1	16*	-17
COc1ccc(C(=O)NCC(=O)NCC(=O)OCc2ccc(Br)cc2)cc1	3	25	-15	-17	2	-31
COc1ccc(NC(=S)NC(NC(=O)c2cccc(Cl)c2)C(Cl)(Cl)Cl)c([N+](=O)[O-])c1 (stereo unspecified)	-8	31	15	26*	15	7
COc1ccccc1NC(=O)Cn1cc(C(=O)C(=O)N2CCOCC2)c2ccccc21	-4	6	-8	-19	1	-18
CN(C)C=Nc1ccc2nc3c(cc2c1)[nH]c1ccccc13	-2	55*	-4	-2	0	8
Cc1cc(/C=C2\C(=N)N3N=C(S(C)(=O)=O)SC3=NC2=O)c(C)n1Cc1ccccc1	23	58*	-3	0	0	-2
COc1cccc(CNCc2ccc(OC)c3ccccc23)c1OC	-1	6	12	0	23*	-18
Cc1c(=O)n(OCc2cccc(F)c2)c2ccccc2[n+]1[O-]	15	42*	1	-13	0	-17
Cc1ccc(C(=O)NCCc2nc3ccccc3[nH]2)cc1[N+](=O)[O-]	-12	4	24*	-2	1	-12
COc1cc(OC)cc(C(=O)NCC(=O)OCc2cc(=O)oc3cc(OC)ccc23)c1	15	5	3	-11	18*	-25
COc1ccc(C(=O)Nc2ccc(Cl)c(S(=O)(=O)N3CCOCC3)c2)cc1	2	24	-6	15	17*	43*
CCOc1ccc([C@@H]2CC=C(C(=O)O)[C@H](c3ccc(Cl)cc3)N2S(=O)(=O)c2ccc(C)cc2)cc1	-6	35	0	-2	-1	-5
O=C(Nc1ccon1)c1cc(-c2ccccc2)nc2ccccc12	17	21	1	-26	5	-12
CC(=O)c1ccc(N2CCN(C(=O)c3nn(C)c4c3CS(=O)(=O)c3ccccc3-4)CC2)cc1	-11	13	-2	-26	16*	-33
CCOC(=O)c1cccc(NC(=O)COc2ccc([N+](=O)[O-])cc2)c1	16	36	-24	-9	5	-28
Cc1ccccc1CN1C(=O)c2ccccc2C1c1nnnn1-c1ccc2c(c1)OCCO2 (stereo unspecified)	10	.	-12	.	3	.
C=CCOn1c(=O)c(-c2ccc(OC)c(OC)c2)[n+]([O-])c2ccccc21	2	61*	8	-7	1	-33
CCOc1ccccc1CNC(=O)c1cc2oc3ccccc3c2n1CC	24	53*	-12	-13	1	-14

Screens as filed in PubChem BioAssay.
